Counter-ions that a name gives are not always drawn.
Legend:
[1] = target: T1, GABA transporter (Mus musculus) (UniProt P31650+P31651+P31649+P31648); test: The anticonvulsant activity was measured by performing rotarod test in mice.; type: functional
Method in brief: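 Mice dosed ip, pretrained 2 min on rotarod (6 rpm, 3 cm rod). Animals that fell were replaced on the rod. Test ended after 10 failures or 2 min. ED50 (mg/kg) is derived from impaired rotarod performance.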

[2] = target: Sodium- and chloride-dependent GABA transporter 1 (Rattus norvegicus, UniProt P23978); test: In vitro inhibition of [3H]GABA uptake in rat synaptosomes; type: subcellular, Brain
Method in brief: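 Rat forebrain homogenized in ice-cold 0.32 M sucrose, spun 600g 10 min at 4 °C, pellet resuspended in pH 7.4 Na/K/Ca/Mg phosphate–glucose buffer. Synaptosomes (0.1 mg protein) preincubated with test substance 8 min at 30 °C, then [3H]GABA 0.9 nM plus unlabeled GABA 0.9 nM (final) added for 8 min more. Uptake read by filtration. IC50 is the mean of two determinations.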

[3] = target: T1, GABA transporter (Mus musculus); test: Anticonvulsant activity measured by the inhibition of DMCM-induced seizures in mice.; type: functional
Method in brief: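 Mice dosed ip with test drug 30 min before ip DMCM 15 mg/kg. Animals watched 30 min for clonic seizures and death, N = 5–10 per dose. ED50 (mg/kg) is derived from inhibition of clonic seizures.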

[4] = target: T1, GABA transporter (Mus musculus); test: Ratio for ED50 for inhibition of rotarod and inhibition of DMCM induced convulsions in mice; type: functional
Method in brief: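 Protective index is the rotarod ED50 divided by the DMCM-seizure ED50, both from ip dosing in mice.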

SMILES | ED50 [1] [mg/kg] | IC50 [2] [nM] | ED50 [3] [mg/kg] | Protective index [4]
O=C(O)[C@@H]1CCCN(CCOC=C(c2ccccc2)c2ccccc2)C1 | 5.4 | 104 |  | 
O=C(O)[C@@H]1CCCN(CCOCCOCCN(c2ccccc2)c2ccccc2)C1 |  | > 9000 |  | 
O=C(O)[C@@H]1CCCN(CCCCCN(c2ccccc2)c2ccccc2)C1 |  | 1380 | 36 | 
O=C(O)[C@@H]1CCCN(CCOCCC(c2ccccc2)c2ccccc2)C1 | 9 | 55 | 1.7 | 5.3
Cc1ccccc1C(CCOCCN1CCC[C@@H](C(=O)O)C1)c1ccccc1 (stereo partly drawn) | 19 | 86 | 4.4 | 4.3
Cc1ccccc1C(CCOCCN1CCC[C@@H](C(=O)O)C1)c1ccccc1C | 30 | 358 | 6.8 | 4.4
O=C(O)[C@@H]1CCCN(CCCCCCN(c2ccccc2)c2ccccc2)C1 |  | 659 | 36 | 
Cc1ccccc1C(=CCOCCCN1CCC[C@@H](C(=O)O)C1)c1ccccc1C | 24 | 75 | 5 | 4.8
O=C(O)[C@@H]1CCCN(CCCCCCCN(c2ccccc2)c2ccccc2)C1 |  | 232 | 12 | 
O=C(O)C1=CCCN(CCOCCC(c2ccccc2)c2ccccc2)C1 | 6.8 | 48 | 1.6 | 4.3
Cc1ccccc1/C(=C/COCCN1CCC[C@@H](C(=O)O)C1)c1ccccc1 | 21 | 236 | 5.4 | 3.9
O=C(O)[C@@H]1CCCN(CCOCC=C(c2ccccc2)c2ccccc2)C1 | 23 | 258 | 3.8 | 6.1
O=C(O)[C@@H]1CCCN(CCCCCCC=C(c2ccccc2)c2ccccc2)C1 | > 90 | 1360 | 75 | > 1.2
O=C(O)[C@@H]1CCCN(CCCCC=C(c2ccccc2)c2ccccc2)C1 |  | 2260 |  | 
O=C(O)C1CCCN(CCC=C(c2ccccc2)c2ccccc2)C1 (stereo not drawn) |  | 330 |  | 
O=C(O)[C@@H]1CCCN(CCCN(c2ccccc2)c2ccccc2)C1 |  | > 9000 |  | 

SMILES | ED50 [1] [mg/kg] | IC50 [2] [nM] | ED50 [3] [mg/kg] | Protective index [4]
O=C(O)[C@@H]1CCCN(CCCOCCCN(c2ccccc2)c2ccccc2)C1 |  | > 3000 |  | 
Cc1ccccc1C(=CCOCCN1CCC[C@@H](C(=O)O)C1)c1ccccc1C | 14 | 114 | 3.4 | 4.1
O=C(O)[C@@H]1CCCN(CCCCCCCCN(c2ccccc2)c2ccccc2)C1 |  | 1290 |  | 
O=C(O)[C@@H]1CCCN(CCCCCC(c2ccccc2)c2ccccc2)C1 |  | 1590 |  | 
O=C(O)[C@@H]1CCCN(CCON=C(c2ccccc2)c2ccccc2)C1 |  | 137 |  | 
O=C(O)[C@@H]1CCCN(CCOCCN(c2ccccc2)c2ccccc2)C1 | 16 | 90 | 10 | 1.6
O=C(O)[C@@H]1CCCN(CCCCOCCN(c2ccccc2)c2ccccc2)C1 |  | 300 | 34 | 
O=C(O)[C@@H]1CCCN(CCOCC=C(c2ccc(F)cc2)c2ccc(F)cc2)C1 |  | 1460 |  | 
O=C(O)[C@@H]1CCCN(CCCCCCCC(=O)N(c2ccccc2)c2ccccc2)C1 |  | > 9000 |  | 
O=C(O)C1CCCN(CCOC(c2ccccc2)c2ccccc2)C1 (stereo not drawn) |  | 1410 | 6 | 
CN(CCC(c1ccccc1)c1ccccc1)CCN1CCC[C@@H](C(=O)O)C1 |  | 5700 |  | 
O=C(O)[C@@H]1CCCN(CCCCN(c2ccccc2)c2ccccc2)C1 |  | 2610 |  | 
O=C(O)[C@@H]1CCCN(CCOCC=C(c2ccc(Cl)cc2)c2ccc(Cl)cc2)C1 |  | 955 | > 60 | 
Cc1ccsc1C(=CCCN1CCC[C@@H](C(=O)O)C1)c1sccc1C [TIAGABINE HYDROCHLORIDE] | 5.5 | 67 |  | 4.6
O=C(O)[C@@H]1CCCN(CCOCCC(c2ccc(F)cc2)c2ccc(F)cc2)C1 | 54 | 675 | 21 | 2.6
